From ChEMBL document CHEMBL4689842, “EUbOPEN Chemogenomics Library wave 1” (2021)

Test system: Fibroblast
Assay: Multiplex assay against human fibroblast
Format: toxicity, cell-based
Procedure, shortened: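 Compound was added to live cells that had been stained at seeding with Hoechst33342, BioTracker Green Microtubule Cytoskeleton Dye, MitoTracker Red and Annexin V Alexa Fluor 680, and imaging followed on a CQ1 microscope at 37°C and 5% CO2. CellPathfinder machine-learning gating divided cells into Hoechst high-intensity objects or normal cells, normal cells into healthy, pyknosed or fragmented nuclei, and pyknosed cells into mitotic or apoptotic. Tubulin, mitochondrial-mass and membrane-permeability phenotypes are per cents of healthy-nucleus cells.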

[1] = 12 h, 1 µM, compound concentration 1 uM, replicate 1
[2] = 12 h, 1 µM, compound concentration 1 uM, replicate 2
[3] = 12 h, 10 µM, compound concentration 10 uM, replicate 1
[4] = 12 h, 10 µM, compound concentration 10 uM, replicate 2
[5] = 24 h, 1 µM, compound concentration 1 uM, replicate 1
[6] = 24 h, 1 µM, compound concentration 1 uM, replicate 2
[7] = 24 h, 10 µM, compound concentration 10 uM, replicate 1
[8] = 24 h, 10 µM, compound concentration 10 uM, replicate 2
[9] = 48 h, 1 µM, compound concentration 1 uM, replicate 1
[10] = 48 h, 1 µM, compound concentration 1 uM, replicate 2
[11] = 48 h, 10 µM, compound concentration 10 uM, replicate 1
[12] = 48 h, 10 µM, compound concentration 10 uM, replicate 2

Structure (SMILES): CCCc1cc(C)[nH]c(=O)c1CNC(=O)c1cc(-c2ccc(N3CCN(C(C)C)CC3)nc2)cc2c1cnn2C(C)C
- Population Apoptotic (%) [1]: 73%
- Population Fragmented Nuclei (%) [1]: 26%
- Population Healthy Nuclei (%) [1]: 41%
- Population Hoechst High Intensity Objects (%) [1]: 22%
- Population Membrane Permeable-Phenotype (%) [1]: 4%
- Population Mitochondria Different-Phenotype (%) [1]: 32%
- Population Mitotic Cells (%) [1]: 26%
- Population Normal (%) [1]: 77%
- Population Pyknosed Nuclei (%) [1]: 31%
- Population Tubulin-Different-Phenotype (%) [1]: 52%
- Total Cell Count [1]: 77
- Population Apoptotic (%) [2]: 20%
- Population Fragmented Nuclei (%) [2]: 19%
- Population Healthy Nuclei (%) [2]: 70%
- Population Hoechst High Intensity Objects (%) [2]: 10%
- Population Membrane Permeable-Phenotype (%) [2]: 8%
- Population Mitochondria Different-Phenotype (%) [2]: 91%
- Population Mitotic Cells (%) [2]: 80%
- Population Normal (%) [2]: 89%
- Population Pyknosed Nuclei (%) [2]: 9%
- Population Tubulin-Different-Phenotype (%) [2]: 94%
- Total Cell Count [2]: 56
- Population Apoptotic (%) [3]: 48%
- Population Fragmented Nuclei (%) [3]: 24%
- Population Healthy Nuclei (%) [3]: 32%
- Population Hoechst High Intensity Objects (%) [3]: 29%
- Population Membrane Permeable-Phenotype (%) [3]: 6%
- Population Mitochondria Different-Phenotype (%) [3]: 21%
- Population Mitotic Cells (%) [3]: 51%
- Population Normal (%) [3]: 70%
- Population Pyknosed Nuclei (%) [3]: 42%
- Population Tubulin-Different-Phenotype (%) [3]: 69%
- Total Cell Count [3]: 143
- Population Apoptotic (%) [4]: 85%
- Population Fragmented Nuclei (%) [4]: 13%
- Population Healthy Nuclei (%) [4]: 47%
- Population Hoechst High Intensity Objects (%) [4]: 5%
- Population Membrane Permeable-Phenotype (%) [4]: 79%
- Population Mitochondria Different-Phenotype (%) [4]: 100%
- Population Mitotic Cells (%) [4]: 14%
- Population Normal (%) [4]: 94%
- Population Pyknosed Nuclei (%) [4]: 38%
- Population Tubulin-Different-Phenotype (%) [4]: 100%
- Total Cell Count [4]: 57
- Population Apoptotic (%) [5]: 31%
- Population Fragmented Nuclei (%) [5]: 30%
- Population Healthy Nuclei (%) [5]: 47%
- Population Hoechst High Intensity Objects (%) [5]: 16%
- Population Membrane Permeable-Phenotype (%) [5]: 11%
- Population Mitochondria Different-Phenotype (%) [5]: 20%
- Population Mitotic Cells (%) [5]: 68%
- Population Normal (%) [5]: 83%
- Population Pyknosed Nuclei (%) [5]: 22%
- Population Tubulin-Different-Phenotype (%) [5]: 85%
- Total Cell Count [5]: 86
- Population Apoptotic (%) [6]: 33%
- Population Fragmented Nuclei (%) [6]: 20%
- Population Healthy Nuclei (%) [6]: 51%
- Population Hoechst High Intensity Objects (%) [6]: 10%
- Population Membrane Permeable-Phenotype (%) [6]: 10%
- Population Mitochondria Different-Phenotype (%) [6]: 78%
- Population Mitotic Cells (%) [6]: 66%
- Population Normal (%) [6]: 90%
- Population Pyknosed Nuclei (%) [6]: 27%
- Population Tubulin-Different-Phenotype (%) [6]: 82%
- Total Cell Count [6]: 53
- Population Apoptotic (%) [7]: 46%
- Population Fragmented Nuclei (%) [7]: 21%
- Population Healthy Nuclei (%) [7]: 43%
- Population Hoechst High Intensity Objects (%) [7]: 25%
- Population Membrane Permeable-Phenotype (%) [7]: 4%
- Population Mitochondria Different-Phenotype (%) [7]: 37%
- Population Mitotic Cells (%) [7]: 53%
- Population Normal (%) [7]: 74%
- Population Pyknosed Nuclei (%) [7]: 35%
- Population Tubulin-Different-Phenotype (%) [7]: 59%
- Total Cell Count [7]: 199
- Population Apoptotic (%) [8]: 91%
- Population Fragmented Nuclei (%) [8]: 8%
- Population Healthy Nuclei (%) [8]: 48%
- Population Hoechst High Intensity Objects (%) [8]: 9%
- Population Membrane Permeable-Phenotype (%) [8]: 85%
- Population Mitochondria Different-Phenotype (%) [8]: 100%
- Population Mitotic Cells (%) [8]: 8%
- Population Normal (%) [8]: 90%
- Population Pyknosed Nuclei (%) [8]: 42%
- Population Tubulin-Different-Phenotype (%) [8]: 100%
- Total Cell Count [8]: 60
- Population Apoptotic (%) [9]: 66%
- Population Healthy Nuclei (%) [9]: 50%
- Population Hoechst High Intensity Objects (%) [9]: 20%
- Population Membrane Permeable-Phenotype (%) [9]: 7%
- Population Mitochondria Different-Phenotype (%) [9]: 23%
- Population Mitotic Cells (%) [9]: 33%
- Population Normal (%) [9]: 79%
- Population Pyknosed Nuclei (%) [9]: 15%
- Population Tubulin-Different-Phenotype (%) [9]: 63%
- Total Cell Count [9]: 96
- Population Apoptotic (%) [10]: 50%
- Population Fragmented Nuclei (%) [10]: 34%
- Population Healthy Nuclei (%) [10]: 63%
- Population Hoechst High Intensity Objects (%) [10]: 10%
- Population Membrane Permeable-Phenotype (%) [10]: 8%
- Population Mitochondria Different-Phenotype (%) [10]: 10%
- Population Mitotic Cells (%) [10]: 50%
- Population Normal (%) [10]: 90%
- Population Pyknosed Nuclei (%) [10]: 1%
- Population Tubulin-Different-Phenotype (%) [10]: 73%
- Total Cell Count [10]: 120
- Population Apoptotic (%) [11]: 77%
- Population Fragmented Nuclei (%) [11]: 34%
- Population Healthy Nuclei (%) [11]: 25%
- Population Hoechst High Intensity Objects (%) [11]: 38%
- Population Membrane Permeable-Phenotype (%) [11]: 5%
- Population Mitochondria Different-Phenotype (%) [11]: 63%
- Population Mitotic Cells (%) [11]: 22%
- Population Normal (%) [11]: 61%
- Population Pyknosed Nuclei (%) [11]: 40%
- Population Tubulin-Different-Phenotype (%) [11]: 68%
- Total Cell Count [11]: 124
- Population Apoptotic (%) [12]: 48%
- Population Fragmented Nuclei (%) [12]: 22%
- Population Healthy Nuclei (%) [12]: 41%
- Population Hoechst High Intensity Objects (%) [12]: 54%
- Population Membrane Permeable-Phenotype (%) [12]: 0%
- Population Mitochondria Different-Phenotype (%) [12]: 42%
- Population Mitotic Cells (%) [12]: 51%
- Population Normal (%) [12]: 45%
- Population Pyknosed Nuclei (%) [12]: 35%
- Population Tubulin-Different-Phenotype (%) [12]: 63%
- Total Cell Count [12]: 202
